# An excerpt weighted towards active compounds, which were near 4.3% of everything screened.
# GalR3 antag – human GalR3 antagonism; 360,000 compounds, 0.44% hits; HEK293 GalR3-CNG cAMP membrane potential fluorescence; galR3 body fused to GalR1 C-terminus; inhibition, % at 3 µM; AID 651719; O60755;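 active = inhibition above the screen-wide average plus 3 SD, cut at about 13% in these data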;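 also: forskolin and galanin both at EC90 stimulate the cells; cAMP rise reported by CNG channel membrane potential dye signal; 0% = forskolin plus galanin with DMSO and 100% = forskolin alone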
# Target sequence (O60755 1-299 limits assumed): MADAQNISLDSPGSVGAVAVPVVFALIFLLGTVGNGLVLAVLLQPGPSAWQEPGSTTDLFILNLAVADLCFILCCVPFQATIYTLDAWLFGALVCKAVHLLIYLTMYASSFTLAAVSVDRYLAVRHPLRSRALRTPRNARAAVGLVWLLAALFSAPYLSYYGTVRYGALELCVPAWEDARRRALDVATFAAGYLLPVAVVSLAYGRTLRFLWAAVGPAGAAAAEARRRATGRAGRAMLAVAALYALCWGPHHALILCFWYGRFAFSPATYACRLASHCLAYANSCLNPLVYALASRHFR
# TAAR1 ag – agonists of human TAAR1; Q96RJ0; CHO RD-HGA16 TAAR1, Fluo-8 calcium fluorescence; vehicle wells 0%, saturating PEA agonist 100%; activation, % at 3 µM; 360,000 compounds, 0.99% hits; AID 624467;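 active = activation above the mean activation of all test compounds in the run plus 3 SD, cut at about 38% in these data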
# Target sequence (Q96RJ0 whole entry, looked up): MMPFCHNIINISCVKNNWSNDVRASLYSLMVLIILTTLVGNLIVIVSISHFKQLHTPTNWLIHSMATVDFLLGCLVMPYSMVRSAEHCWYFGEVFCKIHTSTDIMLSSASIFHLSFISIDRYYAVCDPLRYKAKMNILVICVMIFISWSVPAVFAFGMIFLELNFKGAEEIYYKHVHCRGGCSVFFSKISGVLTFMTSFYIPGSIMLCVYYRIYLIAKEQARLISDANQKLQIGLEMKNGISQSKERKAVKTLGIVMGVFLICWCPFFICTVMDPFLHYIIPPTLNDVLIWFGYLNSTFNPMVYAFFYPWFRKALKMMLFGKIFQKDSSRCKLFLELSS
#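 test system = CHO RD-HGA16 cells carrying human TAAR1 plus Gα16 | schedule = 17-24 h seeding, 75 min 37 °C dye, 30 min RT | compound dosing = 3 µM single concentration | control set = DMSO and PEA EC100 | replicates = n 1 | signal = Fluo-8 fluorescence, 5 s baseline then 140 s kinetic read | measure = percent activation vs PEA EC100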
# TAAR1 antag – antagonists of human TAAR1 | CHO RD-HGA16 TAAR1, Fluo-8 calcium fluorescence, antagonist | inhibition, % at 3 µM | 360,000 compounds, 1.5% hits;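 active = inhibition above a per-plate cutoff, the mean inhibition of test compounds on that plate plus 3 SD, cut at about 49% in these data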;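 also: 0% = DMSO plus EC80 beta-PEA response and 100% = DMSO alone without agonist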
#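 System: RD-HGA16 CHO cells with stable hTAAR1 and Gα16 | Probe or stimulus: EC80 β-phenethylamine stimulus | Dosing: 3 µM, single point | Times: Dye loading 75 min at 37 °C, then 30 min room temperature | Measured by: Fluo-8 calcium-sensitive fluorescence | Read-out basis: % inhibition of agonist calcium response | Replicates: n of 1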
# CHO parental Ca – counter-screen for OX1R antagonists: effect in parental CHO cells; inhibition, % at 5.6 µM; parental CHO-K1, ATP-induced calcium, Fluo-8 fluorescence; AID 463079; 330,000 compounds, 0.63% hits;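 active = inhibition above that plate's mean sample inhibition plus 3 SD, cut at about 26% in these data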;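 also: 0% = ATP-challenged DMSO wells and 100% = DMSO wells without ATP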
#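 test system = CHO parental line | reagent = ATP stimulus | measured by = intracellular calcium via Fluo-8 no-wash fluorescent dye | control set = ATP and no-ATP DMSO wells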
# OX1R antag-1 – human HCRTR1 antagonism; O43613; CHO/OX1R cells, Fluo-8 calcium fluorescence, orexin A; inhibition, % at 5 µM; 330,000 compounds, 0.43% hits;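 active = inhibition above its plate's threshold, mean inhibition of all tested compounds on the plate plus 3 SD, cut at about 37% in these data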;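 also: 0% = orexin A challenge wells and 100% = SB-334867-A antagonist wells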
# OX1R antag-2 – OX1R (human) antagonism; OX1R-expressing cells, FRET antagonist read-out; inhibition, % at 6.6 µM; 330,000 compounds, 1.8% hits; O43613; in the data active = inhibition mostly above about 38%, no sharp cut-off; inactive = mostly below about 40%;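 also: 0% = agonist challenge alone and 100% = reference antagonist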
# nonsel antag count – nonselective antagonism, TAAR1 counter-screen | inhibition, % at 3 µM | AID 651780 | 2,400 compounds, 77% hits | shares compounds with TAAR1 antag | counterscreen cell line, calcium fluorescence, antagonist mode; in the data active = inhibition above about 22%;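 also: CHO-Ga16 host cells stimulated with ATP at an EC80 level; 0% = agonist EC80 plus vehicle and 100% = vehicle without agonist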
# TAAR1 ant conf – confirmation of human TAAR1 antagonists; inhibition, % at 3 µM; shares compounds with TAAR1 antag; TAAR1-expressing cells, fluorescence antagonist read-out; AID 651785; 2,400 compounds, 40% hits; in the data active = inhibition above about 49%;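 also: CHO-Ga16 host cells challenged with agonist PEA near its EC80; 0% = agonist at EC80 plus vehicle and 100% = vehicle with no agonist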
# Ga16 nonsel ag – nonselective Ga16 agonism, counter-screen; Ga16-expressing cells, calcium fluorescence, agonist counterscreen; activation, % at 3 µM; 2,400 compounds, 18% hits; AID 651953; shares compounds with TAAR1 antag; in the data active = activation above about 12%;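 also: 0% = vehicle wells and 100% = saturating stimulus response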
# TAAR1 ag counter – counter-screen for human TAAR1 antagonists: TAAR1 agonists | 2,400 compounds, 2% hits | shares compounds with TAAR1 antag | hTAAR1 cell line, fluorescence activation, agonist mode | AID 651955 | activation, % at 3 µM; in the data active = activation above about 37%;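 also: CHO cells stably expressing TAAR1 with calcium dye readout; 0% = DMSO vehicle and 100% = full agonist response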
# An asterisk follows results filed as active; . = not tested or not shown.
SMILES,GalR3 antag,TAAR1 ag,TAAR1 antag,CHO parental Ca,OX1R antag-1,OX1R antag-2,nonsel antag count,TAAR1 ant conf,Ga16 nonsel ag,TAAR1 ag counter
CN(C)S(=O)(=O)c1ccc(S(=O)(=O)N(CC(=O)Nc2ccccc2)Cc2ccco2)cc1,-2,18,-2,19,16,16,.,.,.,.
Cc1ccc(C2OCC3(CO2)COC(c2ccc(C)cc2)OC3)cc1 (configuration not stated),-3,0,-18,-8,2,28,.,.,.,.
CCCCS(=O)(=O)N1CCCc2nc(-c3ccc(OC)cc3)ccc21,-8,2,49*,.,.,.,32*,35,6,5
O=C(CSc1nnc(Nc2ccccc2F)s1)Nc1cccc(S(=O)(=O)N2CCCCC2)c1,-4,2,30,-20,-30,5,.,.,.,.
COc1ccc(/C=N/NC(=O)c2cccc(NC(=O)c3ccccc3Cl)c2)c(OC)c1,-3,6,60*,12,-11,36,24*,45,5,2
Cc1ccc2cc(CN(Cc3ccc4c(c3)OCO4)Cc3nnnn3Cc3ccco3)c(=O)[nH]c2c1,-2,7,47,-14,-15,32,.,.,.,.
FC(F)(F)c1cc(-c2ccccc2)nc2ncnn12,-1,0,8,-10,-5,17,.,.,.,.
O=C(Nc1cccc(-c2cnc3ccccc3n2)c1)c1ccco1,-2,9,54*,-23,-26,56,17,34,7,3
CCOc1cc(/C=C/C(=O)NCCc2ccc(S(N)(=O)=O)cc2)ccc1OCC(C)C,-7,6,76*,-6,2,11,25*,39,5,1
CCN(CC)c1ncnc2c1cnn2Cc1ccc(Cl)cc1,-1,13,54*,-20,-24,17,27*,40,7,8
CC(=O)N1CC2(CC(c3ccc(Cl)cc3Cl)=NO2)CN1c1cccc(Cl)c1 (configuration not stated),-2,1,17,.,.,.,.,.,.,.
CSc1ccccc1C(=O)NCc1ccc(C)cc1,0,-2,104*,-2,-18,1,8,11,0,3
COC(=O)CNC(c1ccccc1)c1cc(Cl)ccc1NC(=O)c1cccc(Cl)c1 (configuration not stated),-5,-1,87*,-15,-15,46,11,34,2,6
CCCS(=O)(=O)c1c(S(=O)(=O)CCC)c2c(C)cccn2c1C(=O)OC,-1,6,20,-22,-28,10,.,.,.,.
O=C(Nc1cccc(-c2nc3ccccc3o2)c1)c1ccc(N2C(=O)C3C4C=CC(C4)C3C2=O)cc1 (configuration not stated),-2,21,63*,-20,-8,19,39*,58*,11,9
COc1ccc(NC(=O)c2ccccc2SCc2ccccc2)cc1,-9,1,11,.,.,.,.,.,.,.
CCOc1ccccc1C(=O)NCCCCNC(=O)c1ccccc1OCC,-3,6,23,.,.,.,.,.,.,.
Cc1ccc(CNCCCn2cnc(C(=O)Nc3ccc(C)c(C)c3)n2)o1,-4,1,7,.,.,.,.,.,.,.
CCOc1ccc(-n2c(C)cc(/C=N\NC(=O)CC(=O)NC3CCCCC3)c2C)cc1,-5,0,57*,-13,-30,4,25*,47,5,-1
Cc1ccc(C(C(=O)NCC2CCCO2)N(Cc2ccccc2)C(=O)c2ccc(-c3ccccc3)[nH]2)o1 (configuration not stated),-4,9,67*,-17,-29,30,31*,42,8,14
COc1ccc(C2=CC(=O)C[C@H](c3ccc(F)cc3)C2)cc1OC,-3,4,92*,-27,-25,4,16,51*,0,-3
Cc1cccc(-c2nc3c(c(SCC(=O)N4CCOCC4)n2)Cc2c(CO)cnc(C)c2O3)c1,.,.,.,-18,-13,25,.,.,.,.
Oc1[nH]c2ccccc2c1N=Nc1nc(Nc2ccccc2)nc(N2CCOCC2)n1,-4,11,53*,-28,-29,21,29*,45,6,9
Cc1ccc(C2c3[nH]c4ccccc4c3C[C@H]3C(=O)N(c4ccccc4C(=O)NCCN4CCOCC4)C(=O)N23)cc1 (some centres not stated),-6,10,61*,-7,-12,9,27*,42,7,9
Cc1ccc(S(=O)(=O)Oc2ccccc2N2C(=O)C3C4CCC(C4)C3C2=O)cc1 (configuration not stated),-4,0,-8,-23,-24,17,.,.,.,.
SMILES,GalR3 antag,TAAR1 ag,TAAR1 antag,CHO parental Ca,OX1R antag-1,OX1R antag-2,nonsel antag count,TAAR1 ant conf,Ga16 nonsel ag,TAAR1 ag counter
O=C(Nc1ccc(C(O)c2ccccc2)cc1)[C@H]1C[C@H](O)[C@@H](CO)O1 (some centres not stated),-3,3,-10,.,.,.,.,.,.,.
O=C(NCc1cccc(F)c1)Nc1nnc([C@@H]2C[C@H](O)[C@@H](CO)O2)s1,2,1,-19,.,.,.,.,.,.,.
Fc1cccc(NC(=S)NNc2c3ccccc3nc3ccccc23)c1,-1,0,53*,.,.,.,40*,48,3,1
CCNC(=O)C[C@@H]1CC[C@H]2[C@@H](COC[C@H](O)CN2C(=O)C2CC2)O1,-4,0,2,.,.,.,.,.,.,.
CCC(C)Sc1cccc(-c2nc3ccccn3c2NCc2ccccc2)c1 (configuration not stated),-4,13,84*,14,46,25,42*,70*,11,14
O=C1/C(=C\c2ccccc2)CN(C(=O)CCN2CCCCC2)C/C1=C/c1ccccc1,-4,23,6,.,.,.,.,.,.,.
Nc1ccccc1Nc1ccncc1[N+](=O)[O-],-4,7,5,-4,-7,24,.,.,.,.
CCc1nc2ccc(C(=O)N3CCN(C(=O)c4ccco4)CC3)cn2c1N(C)C(=O)COc1ccccc1,-2,2,-32,.,.,.,.,.,.,.
